The target of assay [1] is Sodium-dependent dopamine transporter (Rattus norvegicus, UniProt P23977). Kind of assay: Inhibitory concentration required to inhibit dopamine transporter DAT was determined by using [3H]WIN-35428 radioligand. A digest of the protocol:
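Competition binding at the DAT with 0.5 nM [3H]WIN35,428 (final concentration). Other procedures follow earlier published methods.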

Assay [2] relates to Mus musculus. Kind of assay: Percent change in locomotor activity in mice at 3 mg/kg i.p. in 1 h. The assay is classed as functional. The following applies: route intraperitoneal. The gist of the method:
(§1)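 Mice habituated 1/2 h to photocell activity chambers, then injected ip with compound homogenized in 0.5% methyl cellulose (10 mL/kg); vehicle controls; N = 5 or 6 per dose. Photobeam interruptions recorded in 10-min bins for 4 h, grouped into 1-h bins; one-way ANOVA with Newman-Keuls post hoc test (p < 0.05).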

For assay [3], the system named is Mus musculus. Kind of assay: Percent change in locomotor activity in mice at 3 mg/kg i.p. in 2 h. The format is functional. The following applies: route intraperitoneal. A digest of the protocol:
as §1

Assay [4] concerns Mus musculus. Kind of assay: Percent change in locomotor activity in mice at 3 mg/kg i.p. in 3 h. The settings on record: route intraperitoneal. The assay is classed as functional. The gist of the method:
as §1

The subject of assay [5] is Mus musculus. Kind of assay: Percent change in locomotor activity in mice at 3 mg/kg i.p. in 4 h. The assay is classed as functional. The settings on record: route intraperitoneal. A digest of the protocol:
as §1

Assay [6] has as its system Mus musculus. Kind of assay: Percent change in locomotor activity in mice at 1 mg/kg i.p. in 1 h. The following applies: route intraperitoneal. The format is functional.
The test system of assay [7] is Mus musculus. In words: Percent change in locomotor activity in mice at 1 mg/kg i.p. in 2 h. The assay is classed as functional. The following applies: route intraperitoneal. The gist of the method: as §1
Assay [8] relates to Mus musculus. Kind of assay: Percent change locomotor activity in mice at 1 mg/kg i.p. in 3 h. The following applies: route intraperitoneal. The format is functional. A digest of the protocol:
as §1

In assay [9] the test system is Mus musculus. Kind of assay: Percent change in locomotor activity in mice at 1 mg/kg i.p. in 4 h. The assay is classed as functional. The settings on record: route intraperitoneal. The gist of the method: as §1
Assay [10] relates to Mus musculus. Kind of assay: Percent change from vehicle in locomotor activity in mice at 10 mg/kg (ip) in 1 h. The format is functional.
Assay [11] relates to Mus musculus. In words: Percent change from vehicle in locomotor activity in mice at 10 mg/kg (ip) in 2 h. The assay is classed as functional.
The test system of assay [12] is Mus musculus. In words: Percent change from vehicle in locomotor activity in mice at 10 mg/kg (ip) in 3 h. The format is functional.
The subject of assay [13] is Mus musculus. Kind of assay: Percent change from vehicle in locomotor activity in mice at 10 mg/kg (ip) in 4 h. The format is functional.
The species entered for assay [14] is Mus musculus. In words: Effective dose for locomotor activity in mice in the peak hour. The format is functional.
For assay [15], the species on record is Mus musculus. In words: Hour 1 ratio to cocaine was determined for locomotor activity in mice. The format is functional.
For assay [16], the target named is T1, Norepinephrine transporter (Rattus norvegicus, UniProt Q9WTR4). Kind of assay: Binding affinity towards norepinephrine transporter was determined using [3H]nisoxetine radioligand. The gist of the method:
(§2)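 Competition binding at the NET with 0.5 nM [3H]nisoxetine (final concentration). Other procedures follow earlier published methods.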

The target of assay [17] is T1, Norepinephrine transporter. In words: Inhibition of norepinephrine transporter (NET) determined using [3H]nisoxetine radioligand. The gist of the method:
as §2

Assay [18] concerns Rattus norvegicus. Kind of assay: Drug discrimination effect of compound in rats, expressed as percent of rats choosing the cocaine lever at dose 10 mg/kg (ip). The assay is classed as functional.
For assay [19], the system named is Rattus norvegicus. In words: Drug discrimination effect of compound in rats, expressed as percent of rats choosing the cocaine lever at dose 3 mg/kg (ip). The format is functional.
Assay [20] relates to Rattus norvegicus. In words: Drug discrimination effect of compound in rats, expressed as percent of rats choosing the cocaine lever at dose 5.6 mg/kg (ip). The assay is classed as functional.
For assay [21], the system named is Rattus norvegicus. Kind of assay: Effective dose for drug discrimination effect in rat (ip). The assay is classed as functional. The gist of the method:
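Cocaine-trained rat drug discrimination, FR10, 10-min sessions. Compound in 0.5% methyl cellulose given ip 15 min before session, usually to 7-8 rats per dose. Doses were raised from ≤20% to ≥80% cocaine-lever choice, capped at 30 mg/kg, >50% loss of pressing, or side effects.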

Assay [22] concerns the target T2, Sodium-dependent serotonin transporter (Rattus norvegicus, UniProt P31652). Kind of assay: Binding affinity towards serotonin transporter 5-HTT was determined using [3H]paroxetine radioligand. The gist of the method:
(§3)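 Competition binding at the 5-HTT with 0.2 nM [3H]paroxetine (final concentration). Other procedures follow earlier published methods.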

Assay [23] addresses T2, Sodium-dependent serotonin transporter. Kind of assay: Inhibitory concentration required to inhibit serotonin transporter 5-HTT was determined by using [3H]paroxetine radioligand. A digest of the protocol: as §3
The test system of assay [24] is Rattus norvegicus. In words: Drug discrimination effect of compound in rats, expressed as percent of rats choosing the cocaine lever at dose 1 mg/kg (ip). The assay is classed as functional.

As usually defined, the pIC50 is −log10 of the IC50, conventionally taken in molar units. A higher pIC50 goes with a small IC50. In general, ED50 refers to the midpoint of the dose-response relation. Lower therefore signals greater potency. For orientation: pKi means the Ki on a negative log10 scale, so that one unit is a factor of ten. Read a low pKi as a large Ki.

pIC50, pKi: −log10 of the molar value.

T2 sequence (P31652 whole entry): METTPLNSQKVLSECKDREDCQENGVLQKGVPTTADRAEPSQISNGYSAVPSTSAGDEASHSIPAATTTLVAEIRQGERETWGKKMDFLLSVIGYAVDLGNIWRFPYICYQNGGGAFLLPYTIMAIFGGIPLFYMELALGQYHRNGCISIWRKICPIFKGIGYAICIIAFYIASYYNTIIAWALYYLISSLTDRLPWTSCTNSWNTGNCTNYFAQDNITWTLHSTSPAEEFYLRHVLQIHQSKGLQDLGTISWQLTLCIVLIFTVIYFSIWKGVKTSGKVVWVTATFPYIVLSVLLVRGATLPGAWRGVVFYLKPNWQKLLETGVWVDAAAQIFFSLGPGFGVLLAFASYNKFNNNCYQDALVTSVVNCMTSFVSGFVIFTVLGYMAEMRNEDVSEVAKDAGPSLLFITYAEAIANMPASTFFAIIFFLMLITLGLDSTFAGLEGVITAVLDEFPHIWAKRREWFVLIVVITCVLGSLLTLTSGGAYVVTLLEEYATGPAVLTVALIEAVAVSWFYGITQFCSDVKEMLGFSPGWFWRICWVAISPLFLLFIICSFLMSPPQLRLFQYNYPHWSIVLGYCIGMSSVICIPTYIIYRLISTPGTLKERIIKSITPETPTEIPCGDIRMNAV
T1 sequence (Q9WTR4 whole entry): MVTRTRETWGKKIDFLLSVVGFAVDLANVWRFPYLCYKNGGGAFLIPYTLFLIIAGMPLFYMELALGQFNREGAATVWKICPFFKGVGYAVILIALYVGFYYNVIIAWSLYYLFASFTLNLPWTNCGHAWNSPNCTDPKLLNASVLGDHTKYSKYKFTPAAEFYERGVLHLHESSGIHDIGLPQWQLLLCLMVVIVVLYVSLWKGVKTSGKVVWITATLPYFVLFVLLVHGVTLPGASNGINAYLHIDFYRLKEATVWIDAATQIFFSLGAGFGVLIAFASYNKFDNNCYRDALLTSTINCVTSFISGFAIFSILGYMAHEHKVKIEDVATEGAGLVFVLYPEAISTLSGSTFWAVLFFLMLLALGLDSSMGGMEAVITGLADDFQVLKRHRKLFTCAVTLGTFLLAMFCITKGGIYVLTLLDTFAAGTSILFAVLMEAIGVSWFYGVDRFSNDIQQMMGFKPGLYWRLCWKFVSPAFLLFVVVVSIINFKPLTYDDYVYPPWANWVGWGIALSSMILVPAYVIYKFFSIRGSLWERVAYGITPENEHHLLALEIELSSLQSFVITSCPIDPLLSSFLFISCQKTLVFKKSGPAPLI
Chain of Sodium-dependent dopamine transporter (P23977 whole entry): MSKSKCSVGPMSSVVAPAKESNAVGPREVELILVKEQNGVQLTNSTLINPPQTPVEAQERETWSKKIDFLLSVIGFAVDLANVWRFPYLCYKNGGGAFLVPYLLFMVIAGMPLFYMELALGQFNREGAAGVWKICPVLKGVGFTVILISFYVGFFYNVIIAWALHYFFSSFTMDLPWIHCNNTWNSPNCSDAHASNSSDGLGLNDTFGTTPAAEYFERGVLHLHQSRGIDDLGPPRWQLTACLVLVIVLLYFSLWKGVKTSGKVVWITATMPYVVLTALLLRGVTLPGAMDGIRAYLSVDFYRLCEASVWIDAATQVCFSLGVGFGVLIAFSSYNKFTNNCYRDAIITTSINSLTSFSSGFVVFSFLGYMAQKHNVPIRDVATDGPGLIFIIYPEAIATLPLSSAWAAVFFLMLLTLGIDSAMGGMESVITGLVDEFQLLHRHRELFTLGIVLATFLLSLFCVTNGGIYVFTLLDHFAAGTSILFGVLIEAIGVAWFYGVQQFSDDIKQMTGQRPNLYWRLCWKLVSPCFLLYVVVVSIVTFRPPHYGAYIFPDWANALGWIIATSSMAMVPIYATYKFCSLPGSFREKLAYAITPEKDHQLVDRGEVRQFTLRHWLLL

`Cc1ccc(C2CC3CCC(C2c2cc(-c4ccccc4)no2)N3C)cc1` (stereo not drawn): the negative logarithm of the IC50 (pIC50) in [1] was 8.80; in [17] it was 6.40; in assay [23] it was 5.29. The Change was 244% in assay [2]; 369% in [3]; 283% in assay [4]; 329% in assay [5]; 48% in assay [6]; 139% in assay [7]. Also, the Change in assay [8] is listed as 89%; in assay [9], 154%; in [10], 526%; in assay [11], 663%; in assay [12] it was 363%; in assay [13], 141%. For the same molecule, the ED50 in assay [14] turned out to be 2.5 mg/kg; in assay [21], 4.88 mg/kg. Moreover, in [15], the Ratio was 1.2. For the same molecule, the figures for the pKi in [16] and in assay [22] were 6.62 and 6.33, respectively. The results for the Drug discrimination effect in [18], in [19] and in assay [20] were 86%, 0% and 75%, respectively.
Take `Cc1ccc(C2CC3CCC(C2C(=O)OC(C)C)N3C)cc1` (stereo not drawn): the figures for the pKi in assay [16] and in assay [22] were 6.26 and 5.94, respectively. Further, the negative-log IC50 (pIC50) in [17] is 5.22; in [23] it was 5.71.
For `Cc1ccc(C2CC3CCC(C2c2cc(C(C)C)no2)N3C)cc1` (stereo not drawn), the negative-log IC50 (pIC50) in assay [1] is 8.35; in assay [17] it was 5.60; in [23], 4.37. For the same molecule, the Change was 329% in [2]; 241% in [3]; 207% in [4]; 70% in [5]; -1% in assay [6]; 29% in assay [7]. The Change is listed as -20% in assay [8]; 24% in [9]; 637% in [10]; 532% in assay [11]; 765% in [12]; 576% in assay [13]. Besides, the ED50 is 4.7 mg/kg in [14] and 4.63 mg/kg in assay [21]. For the same molecule, the Ratio in assay [15] stood at 0.9. Further, the values for the negative-log Ki (pKi) in assay [16] and in [22] were 5.81 and 5.41, respectively. Besides, the Drug discrimination effect in assay [18] worked out at 86%; in [19], 25%; in assay [20], 67%.
Take `CN1C2CCC1C(c1cc(-c3ccc(Cl)cc3)no1)C(c1ccc(Cl)cc1)C2` (stereo not drawn): the pIC50 is 8.19 in assay [1], 5.28 in assay [17] and under 4.12 in [23]. Further, the Change in assay [2] is listed as 59%; in [3] it was 237%; in assay [4], 298%; in assay [5], 389%; in assay [6] it was 15%; in assay [7], 19%. For the same molecule, the Change in assay [8] is 74%; in assay [9] it was 39%; in assay [10] it was 166%; in [11], 612%; in [12], 838%; in assay [13], 1372%. It took a dose of 3.6 mg/kg to reach the 50% effect level in assay [14] (ED50). For the same molecule, the Ratio in assay [15] was found to be 0.4. In [16], this molecule had a negative logarithm of the Ki (pKi) of 5.42. Further, the Drug discrimination effect came out at 0% in assay [24], 50% in assay [18], 13% in [19] and 0% in assay [20].
As for `Cc1ccc(C2CC3CCC(C2c2cc(C(C)(C)C)no2)N3C)cc1` (stereo not drawn), the negative logarithm of the IC50 (pIC50) in [1] was 7.59; in [17] it was 5.48; in assay [23], 3.53. Further, the pKi was 5.74 in [16] and 4.59 in [22].
On to `CN1C2CCC1C(C(=O)Oc1ccccc1)C(c1ccc(Cl)cc1)C2` (stereo not drawn), for which the pKi in assay [16] is 6.67; in [22], 5.75. The negative logarithm of the IC50 (pIC50) in [17] was 5.63; in [23] it was 5.53.
Turning to `CN1C2CC[C@@H]1C[C@H](c1ccc(Cl)cc1)C2c1cc(-c2ccccc2)no1` (stereo partly drawn), the Change in assay [2] amounted to 331%; in [3], 456%; in [4], 377%; in [5], 378%; in assay [6] it was 11%; in assay [7], 27%. The Change in [8] came out at 45%; in [9], 76%; in assay [10], 513%; in assay [11] it was 402%; in assay [12], 485%; in assay [13], 924%. Moreover, the values for the ED50 in assay [14] and in [21] were 3.4 mg/kg and 4.73 mg/kg, respectively. In assay [15], the Ratio is reported as 1.1. The negative-log Ki (pKi) was 6.66 in [16] and 6.52 in [22]. In addition, the figures for the negative logarithm of the IC50 (pIC50) in assay [17] and in [23] were 5.62 and 6.30, respectively. Besides, the Drug discrimination effect in [18] is 75%; in [19], 29%; in assay [20], 63%.
On to `CN1C2CCC1C(c1cc(-c3ccc(F)cc3)no1)C(c1ccc(Cl)cc1)C2` (stereo not drawn), for which the figures for the pIC50 in assay [1], in [17] and in assay [23] were 8.73, 6.04 and 5.14, respectively. For the same molecule, the Change in assay [2] is on record as 271%; in assay [3], 463%; in [4], 479%; in [5] it was 392%; in assay [6] it was -26%; in assay [7], 38%. Further, the Change in [8] is -77%; in assay [9], 37%; in [10], 729%; in assay [11], 832%; in [12], 514%; in assay [13], 767%. The median effective dose (ED50) in assay [14] turned out to be 2.8 mg/kg. The Ratio in assay [15] was determined as 1.6. Further, the negative-log Ki (pKi) in [16] is 6.26; in assay [22], 6.18. Besides, the Drug discrimination effect in assay [18] worked out at 63%; in [19], 13%; in assay [20], 43%.
In the case of `COc1ccc(-c2cc(C3C(c4ccc(Cl)cc4)CC4CCC3N4C)on2)cc1` (stereo not drawn), the pIC50 in [1] was 8.80; in assay [17], 6.12; in assay [23], 5.23. Further, the Change in assay [2] was determined as 197%; in [3] it was 481%; in assay [4], 662%; in [5], 335%; in assay [6], 0%; in assay [7], 51%. In addition, the Change in assay [8] is 101%; in assay [9], -21%; in assay [10], 521%; in assay [11], 1337%; in [12] it was 2830%; in assay [13], 2120%. Besides, the ED50 in [14] was determined as 3.7 mg/kg. Further, in assay [15], the Ratio is recorded as 1.2. The pKi in assay [16] is 6.34; in [22], 6.27. The Drug discrimination effect in [24] is reported as 0%; in assay [18] it was 50%; in [19], 0%; in assay [20], 43%.

The values above are taken from ChEMBL document CHEMBL1148376, “Synthesis, monoamine transporter binding properties, and behavioral pharmacology of a series of 3beta-(substituted phenyl)-2beta-(3'-substituted isoxazol-5-yl)tropanes” (J Med Chem, 2004).
